The species entered for assay [1] is Cavia porcellus. Description: In vitro concentration required to induce contraction of isolated GPGB. It is filed as functional. In a few lines:
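Isolated guinea pig gallbladder contraction. pEC50 (−log EC50 ± SD) assayed in triplicate.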

Assay [2] concerns the target T1, Gastrin/cholecystokinin type B receptor (Homo sapiens, UniProt P32239).
T1 sequence (P32239 whole entry): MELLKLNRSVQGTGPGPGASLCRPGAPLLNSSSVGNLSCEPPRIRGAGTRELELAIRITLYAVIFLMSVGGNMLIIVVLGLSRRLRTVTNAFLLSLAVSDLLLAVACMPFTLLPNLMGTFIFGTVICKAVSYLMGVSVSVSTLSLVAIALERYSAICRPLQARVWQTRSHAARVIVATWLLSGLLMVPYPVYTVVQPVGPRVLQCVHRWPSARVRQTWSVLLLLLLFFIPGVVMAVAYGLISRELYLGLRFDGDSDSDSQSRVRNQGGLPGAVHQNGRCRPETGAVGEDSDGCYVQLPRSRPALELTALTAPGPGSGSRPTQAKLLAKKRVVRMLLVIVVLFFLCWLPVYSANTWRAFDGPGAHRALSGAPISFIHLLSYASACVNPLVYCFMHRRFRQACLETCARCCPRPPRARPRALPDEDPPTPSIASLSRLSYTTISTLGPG

Assay [3] has as its target T2, Cholecystokinin receptor type A (Homo sapiens, UniProt P32238).
T2 sequence (P32238 whole entry): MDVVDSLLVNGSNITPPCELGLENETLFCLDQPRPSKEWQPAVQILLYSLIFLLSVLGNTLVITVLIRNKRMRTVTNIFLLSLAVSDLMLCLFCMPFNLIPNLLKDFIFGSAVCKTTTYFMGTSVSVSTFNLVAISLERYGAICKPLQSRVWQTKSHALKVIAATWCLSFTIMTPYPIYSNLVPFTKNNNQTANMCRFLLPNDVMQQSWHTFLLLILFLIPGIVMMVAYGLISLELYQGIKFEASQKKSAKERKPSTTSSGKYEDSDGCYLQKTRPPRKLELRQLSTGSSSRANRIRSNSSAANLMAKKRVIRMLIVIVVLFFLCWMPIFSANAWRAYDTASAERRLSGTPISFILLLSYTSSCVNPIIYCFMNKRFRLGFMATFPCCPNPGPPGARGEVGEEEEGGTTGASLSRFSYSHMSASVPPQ
Description: In vitro displacement of [125I]BH-CCK-8 from cDNA of human Cholecystokinin type A receptor expressed in CHO-K1 cells. It is filed as cell-based. A general note: Loss of bound radioactivity is the signal in a displacement assay; it reports binding, not function.

Assay [4] is filed under the species Cavia porcellus. Put plainly: The compound was evaluated for contraction as % of CCK-8 maximum against Cholecystokinin type A receptor in guinea pig gallbladder.
The species named for assay [5] is Cavia porcellus. Description: The compound was evaluated for the pKB, single dose pA2 against Cholecystokinin type A receptor in guinea pig gallbladder. It is filed as functional. In a few lines: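 Isolated guinea pig gallbladder. Antagonism against CCK-8 is expressed as pKB, a single-dose pA2.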
Assay [6] is filed under the species Cavia porcellus. Put plainly: mCCK-8 contraction induced by 30 uM in vitro, normalized to CCK-8 (1 uM); IA = 'inactive'. It is filed as functional. In a few lines: (§1)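 Isolated guinea pig gallbladder. Contraction produced by test compound at 30 μM is expressed relative to CCK-8 (1 μM).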
The species entered for assay [7] is Cavia porcellus. Description: mCCK-8 contraction induced by 30 uM in vitro, normalized to CCK-8 (1 uM); IA ='inactive'. It is filed as functional. In a few lines: as §1
Assay [8] concerns Rattus norvegicus. Description: The compound was evaluated for the maximal reduction in feeding achieved at 1 uM/kg dose(ip). The note with it: in the assay text read “0.5 umol/kg” for “1 uM/kg”. It is filed as functional.
Assay [9] relates to Rattus norvegicus. Put plainly: The compound was evaluated for the dose(ip) required to achieve half-maximal inhibition of feeding at 30 min in rats. It is filed as functional. To be noted: 0.5 h. In a few lines:
(§2)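 Male Long-Evans rats (225–300 g) conditioned 2 weeks to a liquid diet. Animals fasted 100 min, then given test compound ip in propylene glycol (1 mL/kg) followed at once by an oral saline preload (8 mL/kg). Diet offered 20 min later and intake measured at 30 min. ED50 is the dose giving half-maximal inhibition; 8–10 rats per dose, normalized to each rat's pretreatment-day response.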

The species named for assay [10] is Cavia porcellus. Put plainly: mCCK-8 contraction induced by 30 uM in vitro, normalized to CCK-8 (1 uM). It counts as functional. The method in brief: as §1
Assay [11] deals with T2, Cholecystokinin receptor type A. Description: Compound was evaluated for the [Ca2+] mobilization innstably transfected CHO-K1 cell lines expressing human Cholecystokinin type A receptor. It is filed as cell-based.
Assay [12] relates to Rattus norvegicus. Description: Compound was evaluated for the maximal reduction in feeding achieved at 1 uM/kg dose(ip). It is filed as functional. In a few lines:
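Conditioned male Long-Evans rats fasted 100 min, dosed ip at 1 μmol/kg in propylene glycol (1 mL/kg), then given an oral saline preload (0.9%, 8 mL/kg). Liquid diet offered 20 min later. Maximal reduction of feeding is the mean of 8–10 animals, normalized to the vehicle pretreatment-day intake.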

The target in assay [13] is T3, Gastrin/cholecystokinin type B receptor (Homo sapiens) (UniProt P32239).
T3 sequence (whole entry): T1 sequence (P32239 whole entry)

Assay [14] addresses T1, Gastrin/cholecystokinin type B receptor. Description: Compound was evaluated for the [Ca2+] mobilization innstably transfected CHO-K1 cell lines expressing human Cholecystokinin type B receptor. It counts as cell-based.
Assay [15] deals with Rattus norvegicus. Put plainly: Compound was evaluated for the dose(ip) required to achieve half-maximal inhibition of feeding at 30 min in rats. It is filed as functional. To be noted: 0.5 h. The method in brief: as §2
In assay [16] the test system is Rattus norvegicus. Put plainly: Compound was evaluated for the dose(ip) required to achieve half-maximal inhibition of feeding at 30 min in rats. It counts as functional. To be noted: 0.5 h. In a few lines: as §2
Assay [17] has as its target T4, Cholecystokinin receptor type A (Cavia porcellus) (UniProt Q63931).
T4 sequence (whole entry): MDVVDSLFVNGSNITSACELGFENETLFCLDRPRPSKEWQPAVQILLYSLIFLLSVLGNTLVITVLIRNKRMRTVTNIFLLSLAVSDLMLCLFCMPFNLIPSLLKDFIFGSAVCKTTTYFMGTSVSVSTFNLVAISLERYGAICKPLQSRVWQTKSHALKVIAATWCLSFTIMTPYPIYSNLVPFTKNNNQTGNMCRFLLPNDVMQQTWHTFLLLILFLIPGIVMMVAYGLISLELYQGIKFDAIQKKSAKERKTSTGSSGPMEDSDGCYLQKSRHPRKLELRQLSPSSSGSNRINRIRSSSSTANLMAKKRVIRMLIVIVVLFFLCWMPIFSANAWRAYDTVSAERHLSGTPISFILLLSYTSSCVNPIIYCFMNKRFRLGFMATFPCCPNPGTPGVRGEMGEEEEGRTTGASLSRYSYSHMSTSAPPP
Description: The compound was evaluated for the contraction as % of CCK-8 maximum against Cholecystokinin type A receptor in guinea pig gallbladder.

This is an account of results in ChEMBL document CHEMBL1128527, “Modification of receptor selectivity and functional activity in cholecystokinin peptoid ligands” (J Med Chem, 1995).

Activity calls are given as the source filed them. No cut-off for these calls is given here. Numbered stars: 1 amine (or outer) side, 2 acyl side, 3 side chain; on linkers, the order of the positions; unused ones are H or OH. Square brackets hold non-standard residues; d marks the D form. Side chains are listed from the residue outwards. Peptide text beside a SMILES is read from it. * marks the point of attachment. NMeF = CN[C@@H](Cc1ccccc1)C(=O)O; NH(2-Me-phenyl) = Cc1ccccc1N*; CO = O=C([*:1])[*:2]

As a reminder, the EC50 is the concentration at which the effect is half-maximal. Read a low EC50 as an effect from little substance. Usually IC50 stands for the concentration at which inhibition is half-maximal. `Cc1ccccc1NC(=O)NCCCC[C@H](CNC(=O)[C@](C)(Cc1c[nH]c2ccccc12)NC(=O)OC1C2CC3CC(C2)CC1C3)NC(=O)CCC(=O)O` (stereo not given in full): the 50% effective concentration (EC50) in the assay listed under Cavia porcellus [1] is 832 nM. For the same molecule, the IC50 was 178 nM in [2] and 229 nM in assay [3]. The “contraction, % of CCK-8 max” value in the assay filed under Cavia porcellus [4] amounted to 83%.

As a reminder, the pKB is the KB on a negative log10 scale, so that one unit is a factor of ten. With `Cc1ccccc1NC(=O)NCCCC[C@@H](CNC(=O)CCC(=O)O)NC(=O)[C@@](C)(Cc1c[nH]c2ccccc12)NC(=O)OC1C2CC3CC(C2)CC1C3` (stereo not given in full), the IC50 in [2] was 224 nM; in assay [3] it was 60.3 nM. The same molecule had a pKB in the assay listed under Cavia porcellus [5] of 7. In the assay filed under Cavia porcellus [6], the result was inactive.

As to `Cc1ccccc1NC(=O)NCCCC[C@@H](CNC(=O)CCC(=O)O)NC(=O)[C@](C)(Cc1c[nH]c2ccccc12)NC(=O)OC1C2CC3CC(C2)CC1C3` (stereo not given in full), the IC50 is 7080 nM in [2] and 724 nM in assay [3]. Moreover, the outcome in the assay filed under Cavia porcellus [7] was inactive.

Turning to `CSCC[C@H](NC(=O)[C@H](Cc1ccc(OS(=O)(=O)O)cc1)NC(=O)[C@@H](N)CC(=O)O)C(=O)NCC(=O)N[C@@H](Cc1c[nH]c2ccccc12)C(=O)N[C@@H](CCSC)C(=O)N[C@@H](CC(=O)O)C(=O)N[C@@H](Cc1ccccc1)C(N)=O` [SINCALIDE], the max inhibition in the assay on Rattus norvegicus [8] was 95%. Also, in the assay on Rattus norvegicus [9], the ED50 came to 0.027 µmol/kg. Further, the Activity in the assay filed under Cavia porcellus [10] stood at 100%.

As to `C[C@](Cc1c[nH]c2ccccc12)(NC(=O)OC1[C@H]2C[C@@H]3C[C@@H](C[C@H]1C3)C2)C(=O)NC[C@H](NC(=O)CCC(=O)O)c1ccccc1` (stereo not given in full) [CI-988], the Activity in the assay filed under Cavia porcellus [10] was 24%.

For the molecule `Cc1ccccc1NC(=O)NCCCC[C@H](CNC(=O)[C@@](C)(Cc1c[nH]c2ccccc12)NC(=O)OC1C2CC3CC(C2)CC1C3)NC(=O)CCC(=O)O` (stereo not given in full), the EC50 in the assay filed under Cavia porcellus [1] is 27.5 nM; in assay [11], 3.16 nM; in assay [14], 2510 nM. Moreover, the figures for the IC50 in assay [2] and in assay [3] were 20 nM and 12 nM, respectively. In the assay filed under Cavia porcellus [4], the “contraction, % of CCK-8 max” value stood at 72%. This molecule also gave a Max inhibition with Rattus norvegicus [12] of 59%. Also, in assay [13], the pKB amounted to 7.7. Besides, the ED50 in the assay with Rattus norvegicus [15] stood at 0.03 µmol/kg.

`CC(=O)N[C@@H](Cc1c[nH]c2ccccc12)C(=O)N[C@@H](CCCCNC(=O)Nc1ccccc1C)C(=O)N[C@@H](CC(=O)O)C(=O)N(C)[C@@H](Cc1ccccc1)C(N)=O` (Ac-WK([CO-NH(2-Me-phenyl)])D[NMeF]-NH2) showed an ED50 with Rattus norvegicus [16] of 0.01 µmol/kg. Besides, the EC50 in the assay listed under Cavia porcellus [1] is 1.58 nM; in assay [11], 3.98 nM. The same molecule registered a contraction, % of CCK-8 max in assay [17] of 105%. The molecule further had an IC50 in [3] of 20 nM. Also, in the assay on Rattus norvegicus [12], the max inhibition came to 67%.
